Results as given in ChEMBL document CHEMBL5058577, “EUbOPEN Chemogenomics Library 2 (Multiplex)” (2022).

Test system: HEK-293T
Assay: Multiplex assay against HEK293T
Format: toxicity, cell-based
Conditions: human
Procedure, shortened: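 Live cells were stained at seeding with Hoechst33342, BioTracker Green Microtubule Cytoskeleton Dye, MitoTracker Red and Annexin V Alexa Fluor 680, then imaged on a CQ1 microscope at 37°C and 5% CO2 after compound addition. CellPathfinder machine-learning gating split cells into Hoechst high-intensity objects or normal cells. Normal cells were split into healthy, pyknosed or fragmented nuclei, and pyknosed cells into mitotic or apoptotic. Tubulin, mitochondrial-mass and membrane-permeability phenotypes are per cents of healthy-nucleus cells.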

[1] = 12 h, 1 µM, compound concentration 1 uM, replicate 1
[2] = 12 h, 1 µM, compound concentration 1 uM, replicate 2
[3] = 12 h, 10 µM, compound concentration 10 uM, replicate 1
[4] = 12 h, 10 µM, compound concentration 10 uM, replicate 2
[5] = 24 h, 1 µM, compound concentration 1 uM, replicate 1
[6] = 24 h, 1 µM, compound concentration 1 uM, replicate 2
[7] = 24 h, 10 µM, compound concentration 10 uM, replicate 1
[8] = 24 h, 10 µM, compound concentration 10 uM, replicate 2
[9] = 48 h, 1 µM, compound concentration 1 uM, replicate 1
[10] = 48 h, 1 µM, compound concentration 1 uM, replicate 2
[11] = 48 h, 10 µM, compound concentration 10 uM, replicate 1
[12] = 48 h, 10 µM, compound concentration 10 uM, replicate 2

O=C(NCCN1CCC(n2c(=O)[nH]c3cc(Cl)ccc32)CC1)c1ccc(F)cc1 [HALOPEMIDE]
Population Apoptotic (%) [1]: 46%
Population Fragmented Nuclei (%) [1]: 5%
Population Healthy Nuclei (%) [1]: 81%
Population Hoechst High Intensity Objects (%) [1]: 7%
Population Membrane Permeable-Phenotype (%) [1]: 0%
Population Mitochondria Different-Phenotype (%) [1]: 54%
Population Mitotic Cells (%) [1]: 53%
Population Normal (%) [1]: 92%
Population Pyknosed Nuclei (%) [1]: 13%
Population Tubulin-Different-Phenotype (%) [1]: 42%
Total Cell Count [1]: 334
Population Apoptotic (%) [2]: 43%
Population Healthy Nuclei (%) [2]: 79%
Population Hoechst High Intensity Objects (%) [2]: 10%
Population Mitochondria Different-Phenotype (%) [2]: 62%
Population Mitotic Cells (%) [2]: 56%
Population Normal (%) [2]: 89%
Population Pyknosed Nuclei (%) [2]: 15%
Population Tubulin-Different-Phenotype (%) [2]: 29%
Total Cell Count [2]: 373
Population Apoptotic (%) [3]: 39%
Population Fragmented Nuclei (%) [3]: 5%
Population Healthy Nuclei (%) [3]: 74%
Population Hoechst High Intensity Objects (%) [3]: 14%
Population Membrane Permeable-Phenotype (%) [3]: 0%
Population Mitochondria Different-Phenotype (%) [3]: 76%
Population Mitotic Cells (%) [3]: 60%
Population Normal (%) [3]: 85%
Population Pyknosed Nuclei (%) [3]: 20%
Population Tubulin-Different-Phenotype (%) [3]: 68%
Total Cell Count [3]: 460
Population Apoptotic (%) [4]: 65%
Population Fragmented Nuclei (%) [4]: 6%
Population Healthy Nuclei (%) [4]: 72%
Population Hoechst High Intensity Objects (%) [4]: 13%
Population Membrane Permeable-Phenotype (%) [4]: 1%
Population Mitochondria Different-Phenotype (%) [4]: 84%
Population Mitotic Cells (%) [4]: 34%
Population Normal (%) [4]: 86%
Population Pyknosed Nuclei (%) [4]: 21%
Population Tubulin-Different-Phenotype (%) [4]: 59%
Total Cell Count [4]: 319
Population Apoptotic (%) [5]: 40%
Population Fragmented Nuclei (%) [5]: 7%
Population Healthy Nuclei (%) [5]: 79%
Population Hoechst High Intensity Objects (%) [5]: 3%
Population Membrane Permeable-Phenotype (%) [5]: 1%
Population Mitochondria Different-Phenotype (%) [5]: 35%
Population Mitotic Cells (%) [5]: 59%
Population Normal (%) [5]: 96%
Population Pyknosed Nuclei (%) [5]: 12%
Population Tubulin-Different-Phenotype (%) [5]: 24%
Total Cell Count [5]: 471
Population Fragmented Nuclei (%) [6]: 9%
Population Hoechst High Intensity Objects (%) [6]: 6%
Population Membrane Permeable-Phenotype (%) [6]: 0%
Population Mitochondria Different-Phenotype (%) [6]: 37%
Population Normal (%) [6]: 93%
Population Pyknosed Nuclei (%) [6]: 11%
Population Tubulin-Different-Phenotype (%) [6]: 21%
Total Cell Count [6]: 508
Population Apoptotic (%) [7]: 27%
Population Fragmented Nuclei (%) [7]: 8%
Population Healthy Nuclei (%) [7]: 72%
Population Hoechst High Intensity Objects (%) [7]: 8%
Population Membrane Permeable-Phenotype (%) [7]: 1%
Population Mitochondria Different-Phenotype (%) [7]: 63%
Population Mitotic Cells (%) [7]: 72%
Population Normal (%) [7]: 91%
Population Pyknosed Nuclei (%) [7]: 19%
Population Tubulin-Different-Phenotype (%) [7]: 64%
Total Cell Count [7]: 580
Population Apoptotic (%) [8]: 64%
Population Fragmented Nuclei (%) [8]: 9%
Population Healthy Nuclei (%) [8]: 70%
Population Membrane Permeable-Phenotype (%) [8]: 0%
Population Mitochondria Different-Phenotype (%) [8]: 78%
Population Mitotic Cells (%) [8]: 35%
Population Pyknosed Nuclei (%) [8]: 20%
Population Tubulin-Different-Phenotype (%) [8]: 62%
Total Cell Count [8]: 361
Population Apoptotic (%) [9]: 30%
Population Fragmented Nuclei (%) [9]: 13%
Population Healthy Nuclei (%) [9]: 79%
Population Hoechst High Intensity Objects (%) [9]: 1%
Population Membrane Permeable-Phenotype (%) [9]: 1%
Population Mitochondria Different-Phenotype (%) [9]: 21%
Population Mitotic Cells (%) [9]: 69%
Population Normal (%) [9]: 98%
Population Pyknosed Nuclei (%) [9]: 6%
Population Tubulin-Different-Phenotype (%) [9]: 16%
Total Cell Count [9]: 841
Population Apoptotic (%) [10]: 28%
Population Hoechst High Intensity Objects (%) [10]: 3%
Population Membrane Permeable-Phenotype (%) [10]: 0%
Population Mitotic Cells (%) [10]: 71%
Population Normal (%) [10]: 96%
Population Pyknosed Nuclei (%) [10]: 7%
Population Tubulin-Different-Phenotype (%) [10]: 10%
Total Cell Count [10]: 675
Population Apoptotic (%) [11]: 37%
Population Fragmented Nuclei (%) [11]: 14%
Population Healthy Nuclei (%) [11]: 72%
Population Hoechst High Intensity Objects (%) [11]: 8%
Population Membrane Permeable-Phenotype (%) [11]: 1%
Population Mitochondria Different-Phenotype (%) [11]: 57%
Population Mitotic Cells (%) [11]: 62%
Population Normal (%) [11]: 91%
Population Pyknosed Nuclei (%) [11]: 12%
Population Tubulin-Different-Phenotype (%) [11]: 55%
Total Cell Count [11]: 706
Population Apoptotic (%) [12]: 60%
Population Healthy Nuclei (%) [12]: 74%
Population Hoechst High Intensity Objects (%) [12]: 6%
Population Mitochondria Different-Phenotype (%) [12]: 64%
Population Mitotic Cells (%) [12]: 40%
Population Normal (%) [12]: 93%
Population Pyknosed Nuclei (%) [12]: 11%
Total Cell Count [12]: 531
